Source: PubChem BioAssay AID588842 (Broad Institute, 2011)
Results filed as inconclusive are left out. Activity calls are given as the source filed them.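 How the source made its calls: active means cytotoxic compounds whose fitted half-effect concentration is at most twice the top tested dose in every test run; inconclusive means test runs disagree, or a flat moderate drop, or a poor fit; inactive means inactive in every run, including wrong-direction effects.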

Test system: ldlA[mSR-BI] CHO cells viability, CellTiter-Glo ATP, 24 h
Test: cytotoxicity in ldlA[mSR-BI] CHO cells, dose response, cytotoxicity control for HDL uptake inhibitor project, cell-based, CellTiter-Glo ATP, 24 h, dry powder, set 4 (AID 588842)
Conditions: not given
How it was run: (§1)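 assay system = ldlA[mSR-BI] cells | quantity = 4,000 cells per well | buffer or medium = Ham's F12 medium with 10% FCS and PSG | evaluation = IC50 from compound dose-response curves of cell viability | schedule = 24 h compound exposure at 37 °C, then 10 min CellTiter-Glo incubation | signal = luciferase luminescence reporting cellular ATP, CellTiter-Glo reagent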

Compound	AC50 [µM]
COc1c(NC(=O)C(=O)c2ccc(OCCN3CCOCC3)c3ccccc23)cc(C(C)(C)C)cc1NS(C)(=O)=O	15.5
CCOc1ccccc1/C=C/c1onc(C)c1S(=O)(=O)N1CCC(C(=O)NC(C)(C)C)CC1	30.1
C[C@@H]1CN([C@H](C)CO)C(=O)c2cc(NC(=O)Cc3cn(C)c4ccccc34)ccc2O[C@H]1CN(C)S(=O)(=O)c1ccc(F)cc1	47.7
CCC(=O)N1CCc2cc(-c3csc(NC(=O)c4ccccc4)n3)ccc21	67.8
C[C@H]1CN([C@@H](C)CO)C(=O)c2cccc(NC(=O)Nc3ccccc3)c2O[C@@H]1CN(C)Cc1ccc(Cl)c(Cl)c1	29.8
CCC(=O)N1CCc2cc(-c3csc(NC(=O)c4ccc(F)cc4)n3)ccc21	48.2
CC(C)NC(=O)Nc1cccc2c1O[C@H](CN(C)Cc1ccc(Cl)c(Cl)c1)[C@@H](C)CN([C@@H](C)CO)C2=O	58
CCCCCCC1CCC/C1=N\NC(N)=S (configuration not stated)	3.86

Test system: not listed separately
Test: as above
Conditions: ldlA[mSR-BI] CHO cells viability, CellTiter-Glo ATP, 24 h; at 35 µM (top of the series)
How it was run: as §1

Compound	activity change, negative = cytotoxicity
CCC(=O)N1CCc2cc(-c3csc(NC(=O)c4ccco4)n3)ccc21	-17.6% (inactive)
O=C(Nc1nc(-c2ccc3c(c2)CCN3S(=O)(=O)c2ccccc2)cs1)c1ccco1	-30.8% (inactive)
COc1ccc(-c2nnn(CC(=O)N(C3CCCCC3)C(C)C(=O)NC3CCCC3)n2)cc1OC (configuration not stated)	-11.1% (inactive)
CCC(=O)N1CCc2cc(-c3csc(NC(=O)c4ccncc4)n3)ccc21	-2.04% (inactive)
CCC(=O)N1CCc2cc(-c3csc(NC(=O)c4ccc(Cl)cc4)n3)ccc21	-5.95% (inactive)
C[C@@H]1CN([C@H](C)CO)C(=O)c2cc(NC(=O)Cc3cn(C)c4ccccc34)ccc2O[C@H]1CN(C)S(=O)(=O)c1ccc(Cl)cc1	-19% (inactive)
CCC(=O)N1CCc2cc(-c3csc(NC(=O)c4cccnc4)n3)ccc21	-3.5% (inactive)
CCC(=O)N1CCc2cc(-c3csc(NC(=O)c4ccc(OC)cc4)n3)ccc21	-11.6% (inactive)
CCC(=O)N1CCc2cc(-c3csc(NC(=O)c4ccoc4)n3)ccc21	-8.58% (inactive)
CCC(=O)N1CCc2cc(-c3csc(N)n3)ccc21	-18.4% (inactive)
CC(C(=O)NC1CCCC1)N(C(=O)Cn1nnc(-c2ccc3c(c2)OCO3)n1)C1CCCCC1 (configuration not stated)	-16.1% (inactive)
CC(C(=O)NC1CCCC1)N(C(=O)Cc1ccccc1)C1CCCCC1 (configuration not stated)	-1.74% (inactive)
CCC(=O)N1CCc2cc(-c3csc(NC(=O)c4cnco4)n3)ccc21	-1.99% (inactive)

Same assay, conditions: ldlA[mSR-BI] CHO cells viability, CellTiter-Glo ATP, 24 h; at 68 µM (top of the series)

Compound	activity change, negative = cytotoxicity
CCOc1ccc(NC(=O)CN2CCN(CC(=O)Nc3cc(OC)cc(OC)c3)CC2)cc1	-20% (inactive)
